ChEMBL document CHEMBL1159324, “Bioactive isomalabaricane triterpenes from the marine sponge Rhabdastrella globostellata” (J Nat Prod, 2002)

Columns and labels:
Assay type in all cases: functional, cell-based
Conditions in all cases: HCT-116, 48 h
HCT-116 [1] = assay: Cytotoxicity against P21 deficient human HCT116 cells after 48 hrs by MTS assay
Summary of the method: (§1)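 HCT116 colon tumour lines (wild type and isogenic p53- or p21-deficient, p21 disrupted by homologous recombination) grown in McCoy's 5A with 10% FBS, penicillin/streptomycin, L-glutamine and sodium pyruvate at 37 °C, 5% CO2. Seeded per well at 3000 (p53+, p53-), 4000 (p21+) or 6000 (p21-) cells. After 24 h, medium was replaced. Cells were exposed to varying concentrations for 48 h, and MTS bioreduction was read at 490 nm.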

HCT-116 [2] = assay: Cytotoxicity against P53+ wild type human HCT116 cells after 48 hrs by MTS assay; summary of the method: as §1
HCT-116 [3] = assay: Cytotoxicity against P21+ wild type human HCT116 cells after 48 hrs by MTS assay; summary of the method: as §1
HCT-116 [4] = assay: Cytotoxicity against P53 deficient human HCT116 cells after 48 hrs by MTS assay; summary of the method: as §1

SMILES	IC50 (HCT-116 [1]) [µM]	IC50 (HCT-116 [2]) [µM]	IC50 (HCT-116 [3]) [µM]	IC50 (HCT-116 [4]) [µM]
CC(/C=C/C=C(C)/C=C/C=C(\C)C(=O)O)=C1/C(=O)C[C@H]2[C@@]3(C)CCC(=O)C(C)(C)[C@@H]3CC[C@]12C [STELLETIN E]	0.039	> 5.39	4.57	> 5.39
CC(/C=C/C=C(\C)C(=O)O)=C\C=C\C(C)=C1\C(=O)C[C@H]2[C@@]3(C)CCC(=O)C(C)(C)[C@@H]3CC[C@]12C [RHABDASTRELLIC ACID A]	3.49		> 5.39	
CC(/C=C/C=C(\C)c1ccc(C)c(=O)o1)=C1/C(=O)C[C@H]2[C@@]3(C)CCC(=O)C(C)(C)[C@@H]3CC[C@]12C [STELLETTIN B]	0.043	7.25	0.65	8.23
CC(=O)O[C@H]1CC[C@@]2(C)[C@@H](CC[C@]3(C)/C(=C(C)/C=C/C=C(C)/C=C/C=C(\C)C(=O)O)C(=O)C[C@@H]23)C1(C)C	3.86		> 4.92	
C\C(=C/C=C/C(C)=C1/C(=O)C[C@H]2[C@@]3(C)CCC(=O)C(C)(C)[C@@H]3CC[C@]12C)c1ccc(C)c(=O)o1 [STELLETIN A]	0.26		4.46	
CC(=O)O[C@H]1CC[C@@]2(C)[C@@H](CC[C@]3(C)\C(=C(C)/C=C/C=C(\C)c4ccc(C)c(=O)o4)C(=O)C[C@@H]23)C1(C)C [STELLETTIN C]	0.3		2.45	
CC(=O)O[C@H]1CC[C@@]2(C)[C@@H](CC[C@]3(C)/C(=C(C)/C=C/C=C(\C)c4ccc(C)c(=O)o4)C(=O)C[C@@H]23)C1(C)C [STELLETTIN D]	0.31		0.43	
CC(=O)O[C@H]1CC[C@@]2(C)[C@@H](CC[C@]3(C)\C(=C(C)/C=C/C=C(C)/C=C/C=C(\C)C(=O)O)C(=O)C[C@@H]23)C1(C)C	3.98		> 4.92	
